Active and inactive are the calls of the source. The rule behind the calls is not given here.
Columns and labels:
[1] = biological target: T1, Vitamin D3 receptor (Homo sapiens) (UniProt P11473); assay: Agonist activity at human VDR expressed in human HCT116 cells assessed as CYP24A1 transcriptional activity at 20 to 40 uM after 24 hrs by luciferase reporter gene assay; assay type: cell-based; settings: HCT-116
T1 sequence (whole entry): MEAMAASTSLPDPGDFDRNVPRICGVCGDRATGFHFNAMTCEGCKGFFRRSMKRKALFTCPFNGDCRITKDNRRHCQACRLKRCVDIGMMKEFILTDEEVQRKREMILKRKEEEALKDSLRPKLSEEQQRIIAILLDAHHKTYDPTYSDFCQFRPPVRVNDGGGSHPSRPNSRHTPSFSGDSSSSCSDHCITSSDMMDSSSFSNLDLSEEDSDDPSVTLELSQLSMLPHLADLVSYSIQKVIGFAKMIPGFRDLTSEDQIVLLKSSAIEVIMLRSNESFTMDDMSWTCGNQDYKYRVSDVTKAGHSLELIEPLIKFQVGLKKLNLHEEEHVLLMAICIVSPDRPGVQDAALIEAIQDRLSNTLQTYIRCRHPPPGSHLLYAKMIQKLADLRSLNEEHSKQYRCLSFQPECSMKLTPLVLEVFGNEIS
How it was run: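 HCT-116 cells (DMEM, 10% FBS, 37 °C, 5% CO2) plated at 90,000 cells/well ~24 h before transfection with a firefly luciferase reporter carrying the natural human CYP24A1 promoter (2 VDREs) plus Renilla control. Treated 18 h after transfection with 3.75 x 10^-5 M compound, 10^-10 M 1,25D or DMSO for 24 h. Read-out is dual luciferase, firefly/Renilla x10,000. Triplicate wells.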

[2] = biological target: T1, Vitamin D3 receptor (Homo sapiens); assay: Agonist activity at human VDR expressed in human HCT116 cells co-expressing VDRE assessed as XDR3 transcriptional activity at 20 to 40 uM after 24 hrs by luciferase reporter gene assay; assay type: cell-based; settings: HCT-116
How it was run: (§1)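 HCT-116 cells were transfected with a firefly luciferase plasmid holding two copies of the CYP3A4 XDR3 VDRE, plus a Renilla control. From 18 h post-transfection they were exposed to 3.75 x 10^-5 M compound, 10^-10 M 1,25D or DMSO in complete medium for 24 h. Dual-luciferase firefly/Renilla ratio. Three independent experiments, triplicate wells, mean ± SD.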

[3] = biological target: T2, Retinoic acid receptor RXR-alpha (Homo sapiens) (UniProt P19793); assay: Induction of RXRalpha-AD/RXRalpha-BD (unknown origin) homodimerization expressed in human HCT116 cells at 20 to 40 uM after 24 hrs by luciferase reporter gene assay; assay type: cell-based; settings: HCT-116
T2 sequence (whole entry): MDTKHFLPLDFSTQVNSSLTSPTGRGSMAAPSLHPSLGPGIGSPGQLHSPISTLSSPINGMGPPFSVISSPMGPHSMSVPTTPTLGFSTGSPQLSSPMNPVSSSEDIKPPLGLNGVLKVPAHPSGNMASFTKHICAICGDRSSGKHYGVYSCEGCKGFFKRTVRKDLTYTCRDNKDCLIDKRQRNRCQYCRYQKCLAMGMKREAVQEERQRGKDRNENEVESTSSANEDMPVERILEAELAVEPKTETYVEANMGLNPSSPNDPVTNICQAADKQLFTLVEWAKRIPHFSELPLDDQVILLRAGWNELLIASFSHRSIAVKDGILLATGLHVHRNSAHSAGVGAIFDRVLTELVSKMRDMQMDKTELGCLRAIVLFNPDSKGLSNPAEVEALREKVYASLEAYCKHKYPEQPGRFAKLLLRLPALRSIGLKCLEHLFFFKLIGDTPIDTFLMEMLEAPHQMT
How it was run: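 RXR–RXR homodimerization was measured by M2H in HCT-116 cells transfected with RXRα-AD prey, RXRα-BD bait, pFR-luc and Renilla control. […] Firefly luciferase was normalized to Renilla. Three independent experiments, triplicate samples, SD.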

[4] = biological target: T1, Vitamin D3 receptor (Homo sapiens); assay: Agonist activity at human VDR expressed in human HCT116 cells assessed as induction of recruitment of SRC-1 at 20 to 40 uM after 24 hrs by mammalian two hybrid system based luciferase reporter gene assay; assay type: cell-based; settings: HCT-116
How it was run: (§2)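 M2H in HCT-116 used a VDR-AD prey with an SRC-1-BD or DRIP205-BD bait (50 ng each), 250 ng pFR-luc and 20 ng pRL-null per well. Cells were treated with 3.75 x 10^-5 M compound, 10^-10 M 1,25D or DMSO for 24 h. Firefly luciferase was normalized to Renilla. Duplicate experiments, triplicate samples, SD.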

[5] = biological target: T3, Vitamin D3 receptor (Homo sapiens, UniProt P11473); assay: Agonist activity at human VDR expressed in human HCT116 cells co-expressing VDRE assessed as XDR3 transcriptional activity after 24 hrs by luciferase reporter gene assay; assay type: cell-based, HCT-116; how it was run: as §1
T3 sequence (P11473 whole entry): T1 sequence (whole entry)

[6] = biological target: T1, Vitamin D3 receptor (Homo sapiens); assay: Agonist activity at human VDR expressed in human HCT116 cells assessed as induction of recruitment of DRIP205 at 20 to 40 uM after 24 hrs by mammalian two hybrid system based luciferase reporter gene assay; assay type: cell-based; settings: HCT-116; how it was run: as §2

Compound | Activity [1] | Activity [2] | Activity [3] | Activity [4] | EC50 [5] [µM] | Activity [6]
COc1cc(CCC(=O)/C=C(\O)CCc2cc(F)c(O)c(OC)c2)cc(F)c1O | inactive | inactive | – | – | – | –
COc1cc(CCC(=O)/C=C(\O)CCc2ccc(O)c(OC)c2)ccc1O | – | Active | – | – | – | –
O=C(/C=C(O)/C=C/c1ccc(O)c(Br)c1)/C=C/c1ccc(O)c(Br)c1 | Active | Active | Active | – | – | –
COc1cc(/C=C/C(=O)/C=C(O)/C=C/c2cc(Cl)c(O)c(OC)c2)cc(Cl)c1O | Active | Active | Active | – | – | –
O=C(/C=C(O)/C=C/c1ccc(O)c(Cl)c1)/C=C/c1ccc(O)c(Cl)c1 | Active | Active | Active | – | – | –
COc1cc(/C=C/C(=O)CC(=O)/C=C/c2ccc(O)c(OC)c2)ccc1O [CURCUMIN] | Active | – | – | Active | 20 | Active
COc1cc(/C=C/C(=O)/C=C(O)/C=C/c2cc(Br)c(O)c(OC)c2)cc(Br)c1O | Active | Active | Active | Active | – | Active
COc1cc(/C=C/C(=O)/C=C(O)/C=C/c2cc(F)c(O)c(OC)c2)cc(F)c1O | – | Active | – | – | – | –
O=C(/C=C(O)/C=C/c1ccc(O)cc1F)/C=C/c1ccc(O)cc1F | inactive | inactive | – | – | – | –
COc1cc(/C=C/C(=O)/C=C(O)/C=C/c2cc(I)c(O)c(OC)c2)cc(I)c1O | Active | Active | Active | Active | – | Active
O=C(/C=C(\O)CCc1ccc(O)cc1F)CCc1ccc(O)cc1F | inactive | inactive | – | – | – | –
O=C(/C=C(O)/C=C/c1ccc(O)c(OC(F)(F)F)c1)/C=C/c1ccc(O)c(OC(F)(F)F)c1 | Active | Active | Active | Active | – | Active
